# Laboratory results taken from ChEMBL document CHEMBL1926577, “Novel 1,3,4-heterodiazole analogues: synthesis and in-vitro antitumor activity” (2012).
# Experiments:
# Assay type in all cases: functional
# HT-29 = assay: Growth inhibition of human HT-29 cells at 10 uM after 48 hrs by coulter counter method; conditions: HT-29, 48 h, read-out: GI
# How it was run: (§1)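 NCI 60-cell-line panel, single dose. Compound dissolved first in DMSO, then diluted in phosphate-buffered saline so that every final dilution held under 1% DMSO. Duplicate wells received cells at 6 × 10⁴ cells/ml. Controls held PBS/DMSO at the same dilution. Plates were incubated 48 h at 37 °C under 5% CO₂. Cells were then diluted 10-fold in saline and counted on a Coulter counter, with counts corrected for the dilution. Results are given as percent growth inhibition.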
# UACC-257 = assay: Growth inhibition of human UACC257 cells at 10 uM after 48 hrs by coulter counter method; conditions: UACC-257, 48 h, read-out: GI; how it was run: as §1
# OVCAR-8 = assay: Growth inhibition of human OVCAR8 cells at 10 uM after 48 hrs by coulter counter method; conditions: OVCAR-8, 48 h, read-out: GI; how it was run: as §1
# SF-295 = assay: Growth inhibition of human SF295 cells at 10 uM after 48 hrs by coulter counter method; conditions: SF-295, 48 h, read-out: GI; how it was run: as §1
# NCI-H522 = assay: Growth inhibition of human NCI-H522 cells at 10 uM after 48 hrs by coulter counter method; conditions: NCI-H522, 48 h, read-out: GI; how it was run: as §1
# HCT-116 = assay: Growth inhibition of human HCT116 cells at 10 uM after 48 hrs by coulter counter method; conditions: HCT-116, 48 h, read-out: GI; how it was run: as §1
# SK-MEL-2 = assay: Growth inhibition of human SK-MEL-2 cells at 10 uM after 48 hrs by coulter counter method; conditions: SK-MEL-2, 48 h, read-out: GI; how it was run: as §1
# K562 = assay: Growth inhibition of human K562 cells at 10 uM after 48 hrs by coulter counter method; conditions: K562, 48 h, read-out: GI; how it was run: as §1
# CAKI-1 = assay: Growth inhibition of human Caki1 cells at 10 uM after 48 hrs by coulter counter method; conditions: CAKI-1, 48 h, read-out: GI; how it was run: as §1
# IGROV-1 = assay: Growth inhibition of human IGROV1 cells at 10 uM after 48 hrs by coulter counter method; conditions: IGROV-1, 48 h, read-out: GI; how it was run: as §1
# NCI-H322M = assay: Growth inhibition of human NCI-H322M cells at 10 uM after 48 hrs by coulter counter method; conditions: read-out: GI; how it was run: as §1
# HCT-15 = assay: Growth inhibition of human HCT15 cells at 10 uM after 48 hrs by coulter counter method; conditions: HCT-15, 48 h, read-out: GI; how it was run: as §1
# Malme-3M = assay: Growth inhibition of human MALME-3M cells at 10 uM after 48 hrs by coulter counter method; conditions: read-out: GI; how it was run: as §1
# SNB-75 = assay: Growth inhibition of human SNB75 cells at 10 uM after 48 hrs by coulter counter method; conditions: SNB-75, 48 h, read-out: GI; how it was run: as §1
# NCI-H226 = assay: Growth inhibition of human NCI-H226 cells at 10 uM after 48 hrs by coulter counter method; conditions: NCI-H226, 48 h, read-out: GI; how it was run: as §1
# M14 = assay: Growth inhibition of human M14 cells at 10 uM after 48 hrs by coulter counter method; conditions: M14, 48 h, read-out: GI; how it was run: as §1
# A498 = assay: Growth inhibition of human A498 cells at 10 uM after 48 hrs by coulter counter method; conditions: A498, 48 h, read-out: GI; how it was run: as §1
# SK-MEL-28 = assay: Growth inhibition of human SK-MEL-28 cells at 10 uM after 48 hrs by coulter counter method; conditions: SK-MEL-28, 48 h, read-out: GI; how it was run: as §1
# KM12 = assay: Growth inhibition of human KM12 cells at 10 uM after 48 hrs by coulter counter method; conditions: KM12, 48 h, read-out: GI; how it was run: as §1
# EKVX = assay: Growth inhibition of human EKVX cells at 10 uM after 48 hrs by coulter counter method; conditions: read-out: GI; how it was run: as §1
# SN12C = assay: Growth inhibition of human SN12C cells at 10 uM after 48 hrs by coulter counter method; conditions: read-out: GI; how it was run: as §1
# SR = assay: Growth inhibition of human SR cells at 10 uM after 48 hrs by coulter counter method; conditions: read-out: GI; how it was run: as §1
# BT-549 = assay: Growth inhibition of human BT549 cells at 10 uM after 48 hrs by coulter counter method; conditions: BT-549, 48 h, read-out: GI; how it was run: as §1
# UACC-62 = assay: Growth inhibition of human UACC62 cells at 10 uM after 48 hrs by coulter counter method; conditions: UACC-62, 48 h, read-out: GI; how it was run: as §1
# SF-268 = assay: Growth inhibition of human SF268 cells at 10 uM after 48 hrs by coulter counter method; conditions: SF-268, 48 h, read-out: GI; how it was run: as §1
# UO-31 = assay: Growth inhibition of human UO31 cells at 10 uM after 48 hrs by coulter counter method; conditions: UO-31, 48 h, read-out: GI; how it was run: as §1
# 786-0 = assay: Growth inhibition of human 786-0 cells at 10 uM after 48 hrs by coulter counter method; conditions: 786-0, 48 h, read-out: GI; how it was run: as §1
# MCF7 = assay: Growth inhibition of human MCF7 cells at 10 uM after 48 hrs by coulter counter method; conditions: MCF7, 48 h, read-out: GI; how it was run: as §1
# A549 = assay: Growth inhibition of human A549 cells at 10 uM after 48 hrs by coulter counter method; conditions: A549, 48 h, read-out: GI; how it was run: as §1
# HL-60(TB) = assay: Growth inhibition of human HL-60(TB) cells at 10 uM after 48 hrs by coulter counter method; conditions: HL-60, 48 h, read-out: GI
# How it was run: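 Single-dose screen on the NCI 60-line panel (leukemia subpanel). Compound is dissolved in DMSO and diluted in PBS, with final DMSO below 1%. Duplicate wells hold 6 × 10⁴ cells/ml at 37 °C, 5% CO₂, for 48 h. Cells are counted by Coulter counter after 10-fold saline dilution. Read-out is percent growth versus PBS/DMSO controls, expressed as % growth inhibition.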
# T47D = assay: Growth inhibition of human T47D cells at 10 uM after 48 hrs by coulter counter method; conditions: read-out: GI; how it was run: as §1
# U-251 = assay: Growth inhibition of human U251 cells at 10 uM after 48 hrs by coulter counter method; conditions: U-251, 48 h, read-out: GI; how it was run: as §1
# SNB-19 = assay: Growth inhibition of human SNB19 cells at 10 uM after 48 hrs by coulter counter method; conditions: SNB-19, 48 h, read-out: GI; how it was run: as §1
# SK-MEL-5 = assay: Growth inhibition of human SK-MEL-5 cells at 10 uM after 48 hrs by coulter counter method; conditions: SK-MEL-5, 48 h, read-out: GI; how it was run: as §1
# MOLT-4 = assay: Growth inhibition of human MOLT4 cells at 10 uM after 48 hrs by coulter counter method; conditions: MOLT-4, 48 h, read-out: GI; how it was run: as §1
# MDA-MB-435 = assay: Growth inhibition of human MDA-MB-435 cells at 10 uM after 48 hrs by coulter counter method; conditions: MDA-MB-435, 48 h, read-out: GI; how it was run: as §1
# TK-10 = assay: Growth inhibition of human TK10 cells at 10 uM after 48 hrs by coulter counter method; conditions: TK-10, 48 h, read-out: GI; how it was run: as §1
# MDA-MB-468 = assay: Growth inhibition of human MDA-MB-468 cells at 10 uM after 48 hrs by coulter counter method; conditions: MDA-MB-468, 48 h, read-out: GI; how it was run: as §1
# LOX IMVI = assay: Growth inhibition of human LOXIMVI cells at 10 uM after 48 hrs by coulter counter method; conditions: read-out: GI; how it was run: as §1
# CCRF-CEM = assay: Growth inhibition of human CCRF-CEM cells at 10 uM after 48 hrs by coulter counter method; conditions: read-out: GI; how it was run: as §1
# NCI-H23 = assay: Growth inhibition of human NCI-H23 cells at 10 uM after 48 hrs by coulter counter method; conditions: NCI-H23, 48 h, read-out: GI; how it was run: as §1
# ACHN = assay: Growth inhibition of human ACHN cells at 10 uM after 48 hrs by coulter counter method; conditions: read-out: GI; how it was run: as §1
# NCI/ADR-RES = assay: Growth inhibition of human NCI/ADR-RES cells at 10 uM after 48 hrs by coulter counter method; conditions: read-out: GI; how it was run: as §1
# PC-3 = assay: Growth inhibition of human PC3 cells at 10 uM after 48 hrs by coulter counter method; conditions: PC-3, 48 h, read-out: GI; how it was run: as §1
smiles,measurement,setting,value
NC1=CC(N)=NC2SC(c3ccc(Cl)cc3)=NN12 (centres undefined),inhibition of growth at 10 µM,HT-29,11.8%
same,inhibition of growth at 10 µM,UACC-257,< 10%
same,inhibition of growth at 10 µM,OVCAR-8,< 10%
same,inhibition of growth at 10 µM,SF-295,< 10%
same,inhibition of growth at 10 µM,NCI-H522,19.9%
same,inhibition of growth at 10 µM,HCT-116,< 10%
same,inhibition of growth at 10 µM,SK-MEL-2,27.5%
same,inhibition of growth at 10 µM,K562,26.9%
same,inhibition of growth at 10 µM,CAKI-1,< 10%
same,inhibition of growth at 10 µM,IGROV-1,22.3%
same,inhibition of growth at 10 µM,NCI-H322M,< 10%
same,inhibition of growth at 10 µM,HCT-15,< 10%
same,inhibition of growth at 10 µM,Malme-3M,< 10%
same,inhibition of growth at 10 µM,SNB-75,< 10%
same,inhibition of growth at 10 µM,NCI-H226,13.1%
same,inhibition of growth at 10 µM,M14,< 10%
same,inhibition of growth at 10 µM,A498,< 10%
same,inhibition of growth at 10 µM,SK-MEL-28,17.4%
same,inhibition of growth at 10 µM,KM12,< 10%
same,inhibition of growth at 10 µM,EKVX,< 10%
same,inhibition of growth at 10 µM,SN12C,< 10%
same,inhibition of growth at 10 µM,SR,19.9%
same,inhibition of growth at 10 µM,BT-549,< 10%
same,inhibition of growth at 10 µM,UACC-62,< 10%
same,inhibition of growth at 10 µM,SF-268,< 10%
same,inhibition of growth at 10 µM,UO-31,21.9%
same,inhibition of growth at 10 µM,786-0,< 10%
same,inhibition of growth at 10 µM,MCF7,< 10%
same,inhibition of growth at 10 µM,A549,< 10%
same,inhibition of growth at 10 µM,HL-60(TB),34.1%
same,inhibition of growth at 10 µM,T47D,< 10%
same,inhibition of growth at 10 µM,U-251,< 10%
same,inhibition of growth at 10 µM,SNB-19,< 10%
same,inhibition of growth at 10 µM,SK-MEL-5,< 10%
same,inhibition of growth at 10 µM,MOLT-4,20.6%
same,inhibition of growth at 10 µM,MDA-MB-435,< 10%
same,inhibition of growth at 10 µM,TK-10,< 10%
same,inhibition of growth at 10 µM,MDA-MB-468,< 10%
same,inhibition of growth at 10 µM,LOX IMVI,< 10%
same,inhibition of growth at 10 µM,CCRF-CEM,< 10%
same,inhibition of growth at 10 µM,NCI-H23,< 10%
same,inhibition of growth at 10 µM,ACHN,< 10%
same,inhibition of growth at 10 µM,NCI/ADR-RES,< 10%
same,inhibition of growth at 10 µM,PC-3,14.3%
